MC4R ag barr = activates human MC4R beta-arrestin recruitment | P32245 | U2OS MC4R beta-arrestin complementation, luminescence; percent of melanotan II response, DMSO zero | activation, % at 8.9 µM | actives 0.98% (n = 360,000);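 active means activation above a per-plate cutoff, the mean activation of sample wells on that plate plus 3 SD, cut at about 8% in these data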
m5-HT2A agonist = activates the mouse 5-HT2A serotonin receptor; activation, % at 7.6 µM; AID 624169; P35363; actives 0.66% (n = 360,000); CHO-K1 mHTR2A beta-arrestin complementation, luminescence; percent of 30 µM serotonin response;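 active means activation above a run cutoff, the mean activation of all tested compounds plus 3 SD, cut at about 14% in these data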
Target sequence (P35363 whole entry, looked up): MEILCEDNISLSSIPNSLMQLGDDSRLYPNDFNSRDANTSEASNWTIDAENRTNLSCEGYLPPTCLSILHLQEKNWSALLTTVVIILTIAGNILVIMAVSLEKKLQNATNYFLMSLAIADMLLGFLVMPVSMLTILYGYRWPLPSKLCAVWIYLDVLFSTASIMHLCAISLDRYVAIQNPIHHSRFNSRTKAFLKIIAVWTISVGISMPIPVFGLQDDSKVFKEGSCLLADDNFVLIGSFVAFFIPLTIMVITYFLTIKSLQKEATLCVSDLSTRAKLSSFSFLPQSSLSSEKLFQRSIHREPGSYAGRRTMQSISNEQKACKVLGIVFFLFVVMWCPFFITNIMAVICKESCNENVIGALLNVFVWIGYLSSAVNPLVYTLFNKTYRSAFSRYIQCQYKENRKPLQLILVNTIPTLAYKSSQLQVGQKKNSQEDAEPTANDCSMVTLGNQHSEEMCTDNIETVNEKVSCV
MC4R antag cAMP = antagonists of human melanocortin 4 receptor (MC4R) | actives 0.48% (n = 360,000) | P32245 | inhibition, % at 6.5 µM | MC4R-expressing cells, MTII-stimulated cAMP, LANCE TR-FRET;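 active means inhibition above its plate's cutoff, the mean of tested wells on that plate plus 3 SD, cut at about 29% in these data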
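System: U2OS cells stably expressing human melanocortin 4 receptor (MC4R). Reagent: Melanotan II challenge after compound preincubation. Doses: 6.5 µM. Times: 30-min compound, 1-h challenge, 1-h detection, room temperature. Measured by: TR-FRET with Eu-cAMP and labeled anti-cAMP, 671 nm. Replicates: singlicate.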
EBI2 antag = blocks human EBI2 receptor beta-arrestin signaling; P32249; EBI2 beta-arrestin recruitment, luminescence, 7a,25-OHC stimulated; inhibition, % at 5 µM; actives 0.81% (n = 360,000); in the data active means inhibition above about 38%;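 further: enzyme fragment complementation signal reports receptor beta-arrestin coupling in cells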
MC4R barr ag = human MC4R beta-arrestin agonism confirmation. shares compounds with MC4R ag barr. U2OS MC4R beta-arrestin recruitment, luminescence; scaled DMSO 0%, Melanotan II 100%. activation, % at 8.9 µM. actives 31% (n = 2,400). AID 602192;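 active means mean activation across replicates above the hit cutoff set in the earlier primary screen, cut at about 8% in these data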
MOR-DOR barr ag = OPRM1-OPRD1 heterodimer agonism counter-screen | shares compounds with MC4R ag barr | U2OS PathHunter beta-arrestin, beta-gal luminescence; percent of deltorphin B response, DMSO zero | activation, % at 9.2 µM | actives 5.8% (n = 2,400) | AID 602194;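 active means mean activation across replicates exceeds the hit threshold derived in the earlier primary screen, cut at about 18% in these data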
MOR ag counter = OPRM1 agonism in mouse HTR2A counterscreen. shares compounds with m5-HT2A agonist. U2OS OPRM1 beta-arrestin PathHunter, luminescence; DMSO 0%, DAMGO 9.3 µM 100%. activation, % at 9.3 µM. actives 5.3% (n = 2,300). AID 624380;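 active means mean activation above the mean of DMSO-only wells plus 3 SD, cut at about 0.5% in these data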
m5-HT2A ag conf = mouse HTR2A agonism confirmed | shares compounds with m5-HT2A agonist | CHO-K1 PathHunter beta-arrestin recruitment, luminescence; DMSO 0%, 30 µM serotonin 100% | activation, % at 7.6 µM | actives 19% (n = 2,300) | AID 624381;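 active means mean activation across triplicates above the hit threshold derived in the original primary screen, cut at about 15% in these data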
A number is an active result; - = inactive; . = no result given. An excerpt weighted towards active compounds, which were near 2.8% of everything screened.

SMILES	MC4R ag barr	m5-HT2A agonist	MC4R antag cAMP	EBI2 antag	MC4R barr ag	MOR-DOR barr ag	others
CCOc1ccccc1NC(=O)c1ccc2[nH]c(C)c(C)c2c1	12	-	-	-	-	-
CC(C)N1CCC(C)(C(=O)Nc2cccc(Oc3ccccc3)c2)C1 (configuration not stated)	-	-	-	-	.	.
CCCc1c(C(=O)N/N=C/c2c(OC)ccc3ccccc23)nnn1-c1nonc1N	24.6	-	-	-	11.1	-
COc1ccc(C(C)(O)c2nc(-c3csc4ccccc34)cs2)cc1 (configuration not stated)	-	-	-	-	.	.
Cc1ccc(C2=C(O)c3ccccc3C(=O)C2=O)cc1	-	-	-	-	.	.
COc1ccc(NC(=O)C2Cc3c(-c4cccc(C(C)=O)c4)ccnc3O2)cc1 (configuration not stated)	-	-	-	-	.	.
Cc1c(C(=O)CN2CCN(c3ccccc3)CC2)c2ccccc2n1C	-	-	-	-	.	.
Nc1cc(Cl)nnc1Cl	-	18.7	-	-	.	.	MOR ag counter=-;m5-HT2A ag conf=-
COC(=O)c1sc(NC(=O)c2ccoc2C)nc1C	-	-	-	-	.	.
CS(=O)(=O)c1ccc(-c2cc(NC=O)c3ncc(-c4ccc(F)cc4)n3c2)cc1	11	-	-	-	-	-
COc1ccc([C@H]2CC(=O)C=C(c3ccc(SC)cc3)C2)cc1OC	-	-	-	-	.	.
CC(C)(C)c1ccc(NC(=O)C2CCCN(c3cnccn3)C2)cc1 (configuration not stated)	-	-	-	-	.	.
COc1ccc(-c2nn(-c3ccccc3)cc2/C=C2/SC(=S)N(CCC(=O)O)C2=O)cc1	-	-	-	-	.	.
CC1(C)CC(N=C2C([N+](=O)[O-])=CC=C3C2=NC2(CCCCC2)N3O)CC(C)(C)N1	-	-	-	-	.	.
C[C@H]1CN([C@@H](C)CO)C(=O)CCCn2nncc2CO[C@H]1CN(C)C(=O)c1ccc2ccn(C)c2c1	-	-	-	-	.	.
CCCCC(=O)N(C)c1c(CC)nc2c(OCCOc3ccccc3)cccn12	-	24.9	-	-	.	.	MOR ag counter=-;m5-HT2A ag conf=-
Cc1cccc(C)c1NC(=O)c1cn(-c2ccccc2)nc1-c1ccccc1	9.9	20.8	-	-	-	-	MOR ag counter=-;m5-HT2A ag conf=-
CC(=O)c1cccc(NC(=O)C2Cc3c(-c4ccc(Cl)cc4)ccnc3O2)c1 (configuration not stated)	-	-	-	-	.	.
CN(Cc1cnn(-c2ccccc2)c1)C(=O)c1cccc(S(=O)(=O)Nc2ccccc2F)c1	-	-	-	-	.	.
O=Nc1c(O)n(Cc2cccc(C(F)(F)F)c2)c2ccccc12	11.0	16.1	-	-	-	-	MOR ag counter=0.7;m5-HT2A ag conf=-
Cc1cnc(-c2nc3ccccc3n2C(C(=O)Nc2c(C)cccc2C)C2CC2)cn1 (configuration not stated)	.	-	.	-	.	.
CC(C)C[C@H]1COc2cc(N(C)CCO)ccc2S(=O)(=O)N1	.	-	.	-	.	.
COc1ccc(CC(=O)Nc2ccc(-c3noc(-c4ccccc4OC)n3)cc2)cc1	16.1	18.2	-	-	23.9	-	MOR ag counter=3.0;m5-HT2A ag conf=-
CN1CCN(NC(=O)Nc2ccc(F)cc2)CC1	-	14.5	-	-	.	.	MOR ag counter=-;m5-HT2A ag conf=-
CNC(=O)c1nn(C)c(=O)[nH]c1=O	-	-	-	-	.	.
SMILES	MC4R ag barr	m5-HT2A agonist	MC4R antag cAMP	EBI2 antag	MC4R barr ag	MOR-DOR barr ag	others
CCOc1ccccc1CNC(=O)C1CCN(c2nnc(C)c3c(C)n(-c4ccc(C)cc4)nc23)CC1	10.0	-	-	-	-	-
O=C(CSc1nc(-c2ccccc2)cs1)Nc1nccs1	19.2	-	-	-	-	-
Brc1ccc(NCc2cccc3ccccc23)nc1	-	-	-	-	.	.
COc1ccc(N=CC2=C(O)c3ccccc3C2=O)c(OC)c1	11.5	-	-	-	-	-
CCCCNS(=O)(=O)c1ccc(NC(=O)C2c3ccccc3Oc3ccccc32)cc1	13	-	-	-	13	-
O=C(COC(=O)CCc1ccccc1)Nc1ncc(Cl)cc1Cl	-	-	-	-	.	.
COCCNC(=O)C1(C)CCCN(C(=O)c2cc(C)on2)C1 (configuration not stated)	-	-	-	-	.	.
CCOc1cccc(C(=O)Nc2ccc(NC(=O)c3cc4ccccc4o3)c(OC)c2)c1	11.5	-	-	-	34.4	30.4
NS(=O)(=O)c1ccc(NC(=S)N2CCN(c3ccc(Cl)c(Cl)c3)CC2)cc1	11.6	35.5	-	-	-	-	MOR ag counter=-;m5-HT2A ag conf=-
O=C(CC(=O)Nc1cc(Cl)ccc1Cl)Nc1cc(Cl)ccc1Cl	15	-	-	-	-	-
O=C(Nc1ccccc1)Nc1ccc2ccccc2n1	11.7	15.8	-	-	-	-	MOR ag counter=-;m5-HT2A ag conf=-
O=S1(=O)CC(N2CC=CC2)CN1Cc1cn(Cc2cccc(Cl)c2)nn1 (configuration not stated)	.	-	.	-	.	.
O=C(COc1ccc(Cl)cc1)NCCS(=O)(=O)N1CCN(c2ccccc2F)CC1	-	16	-	-	.	.	MOR ag counter=-;m5-HT2A ag conf=-
O=C(COc1cc(Cl)c(Cl)cc1Cl)Nc1cccc(O)c1	19.6	21.8	-	-	-	-	MOR ag counter=-;m5-HT2A ag conf=-
O=C(NC(=S)Nc1ccc(NC(=O)c2cccs2)cc1)c1cc2ccccc2o1	26	-	-	-	9.6	-
C[C@@H]1CN([C@@H](C)CO)C(=O)Cc2cc(NS(=O)(=O)c3cn(C)cn3)ccc2O[C@@H]1CN(C)C(=O)Nc1ccccc1	-	-	-	-	.	.
CC(C)NC(=O)C1(C)CCN1C(=O)C(c1ccccc1)c1ccccc1 (configuration not stated)	-	-	-	-	.	.
COc1ccc(NC(=O)C(c2ccc(C(F)(F)F)cc2)n2c(=O)c(-c3cc4ccccc4[nH]3)nc3ccccc32)cc1 (configuration not stated)	.	-	.	-	.	.
COc1cc(/C=C/C(=O)OCC(=O)Nc2ccccc2Cl)cc(OC)c1OC	15.1	-	-	-	-	-

Screens as filed in PubChem.
